Experimental data from ChEMBL document CHEMBL1136075, “Synthesis of the novel liqustrazine derivatives and Their protective effect on injured vascular endothelial cell damaged by hydrogen peroxide” (2003).
Calls of active or inactive are those of the source. The rule behind the calls is not given here.

Legend:
HUVEC [1] = assay: Maximum stimulation of proliferation rate of human umbilical vascular endothelial cells (HUVECs) by the compound at a concentration of 0.1 mM; format: functional
Procedure, shortened: (§1)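 Cultured human umbilical vein endothelial cells (normal, uninjured) exposed to compound over 0.1–1.5 mmol L⁻¹; viability by MTT, absorbance at 570 nm. Proliferation rate P(%) = (A − A0)/A0, with A0 the vehicle-treated control wells. The maximum P over the concentrations tested is reported. Mean ± SEM, n=6 wells.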

HUVEC [2] = assay: Maximum stimulation of proliferation rate of human umbilical vascular endothelial cells (HUVECs) by the compound at a concentration of 1.5 mM; format: functional; procedure, shortened: as §1
HUVEC [3] = assay: Maximum stimulation of proliferation rate of human umbilical vascular endothelial cells (HUVECs) by the compound at a concentration of 0.6 mM; format: functional; procedure, shortened: as §1
HUVEC [4] = assay: Maximum stimulation of proliferation rate of human umbilical vascular endothelial cells (HUVECs) by the compound at a concentration of 0.1-1.5 mM; NA is not active; format: functional, cell-based; procedure, shortened: as §1

Row | SMILES | Pmax (HUVEC [1]) [%] | further results
1 | Cc1nc(C)c(COC(=O)CCc2ccccc2)nc1C | 80.54 | 
2 | Cc1nc(C)c(COC(=O)C(C)(C)Oc2ccc(Cl)cc2)nc1C | 87.85 | 
3 | Cc1nc(C)c(COC(=O)c2ccccc2I)nc1C |  | Pmax (HUVEC [2]): 61.36%
4 | Cc1nc(C)c(COC(=O)c2ccc(Cl)cc2)nc1C | 82.55 | 
5 | Cc1nc(C)c(C)nc1C [LIGUSTRAZINE] |  | Pmax (HUVEC [3]): 20.66%
6 | Cc1nc(C)c(COC(=O)c2ccccc2)nc1C |  | Pmax (HUVEC [3]): 37%
7 | COc1ccc(/C=C/C(=O)OCc2nc(C)c(C)nc2C)cc1 | 75.45 | 
8 | COc1cc(/C=C/C(=O)OCc2nc(C)c(C)nc2C)ccc1O | 83.87 | 
9 | Cc1nc(C)c(COC(=O)c2ccccc2Cl)nc1C |  | Pmax (HUVEC [3]): 32.1%
10 | COc1cc(C(=O)OCc2nc(C)c(C)nc2C)cc(OC)c1OC | 45.8 | 
11 | Cc1nc(C)c(COC(=O)c2ccc(Br)cc2)nc1C |  | Pmax (HUVEC [4]): inactive
12 | Cc1nc(C)c(COC(=O)c2cccnc2)nc1C | 88.57 | 
13 | Cc1nc(C)c(COC(=O)c2ccc(Br)cc2Br)nc1C |  | Pmax (HUVEC [4]): inactive
14 | COc1ccccc1C(=O)OCc1nc(C)c(C)nc1C | 71.95 | 
15 | COc1ccc(C(=O)OCc2nc(C)c(C)nc2C)cc1 | 66.04 | 
16 | COc1ccc(/C=C/C(=O)OCc2nc(C)c(C)nc2C)c(OC)c1 | 70.16 | 
17 | Cc1nc(C)c(COC(=O)c2ccco2)nc1C |  | Pmax (HUVEC [3]): 69.39%
18 | Cc1nc(C)c(COC(=O)Cc2ccccc2)nc1C | 76.11 | 
19 | CC(=O)Oc1ccccc1C(=O)OCc1nc(C)c(C)nc1C | 70.88 | 
20 | Cc1nc(C)c(CO)nc1C |  | Pmax (HUVEC [3]): 28.03%
21 | COc1ccc(C(=O)OCc2nc(C)c(C)nc2C)cc1OC | 52.95 | 
22 | Cc1nc(C)c(COC(=O)c2cccc(Cl)c2)nc1C | 59.32 | 
23 | Cc1nc(C)c(COC(=O)/C=C/c2ccccc2)nc1C |  | Pmax (HUVEC [3]): 77.32%
